According to ChEMBL document CHEMBL3608260 (Bioorg Med Chem Lett, 2015):
Non-standard residues stand in square brackets, D forms with d. Residues, ends and D or L forms follow the SMILES beside them. *: point of attachment. OBzl(3,5-(CF3)2) = FC(F)(F)c1cc(CO*)cc(C(F)(F)F)c1; Phe(4-Cl) = N[C@@H](Cc1ccc(Cl)cc1)C(=O)O; Phe(4-F) = N[C@@H](Cc1ccc(F)cc1)C(=O)O; Nle = CCCC[C@H](N)C(=O)O; βAla = NCCC(=O)O

Key:
[1] = biological target: Substance-P receptor (Cavia porcellus) (UniProt P30547); experiment: Antagonist activity at NK1 receptor in guinea pig ileum assessed as inhibition of substance P-induced muscle contraction in presence of naloxone; assay type: tissue-based
Chain of Substance-P receptor (Cavia porcellus) (P30547 whole entry): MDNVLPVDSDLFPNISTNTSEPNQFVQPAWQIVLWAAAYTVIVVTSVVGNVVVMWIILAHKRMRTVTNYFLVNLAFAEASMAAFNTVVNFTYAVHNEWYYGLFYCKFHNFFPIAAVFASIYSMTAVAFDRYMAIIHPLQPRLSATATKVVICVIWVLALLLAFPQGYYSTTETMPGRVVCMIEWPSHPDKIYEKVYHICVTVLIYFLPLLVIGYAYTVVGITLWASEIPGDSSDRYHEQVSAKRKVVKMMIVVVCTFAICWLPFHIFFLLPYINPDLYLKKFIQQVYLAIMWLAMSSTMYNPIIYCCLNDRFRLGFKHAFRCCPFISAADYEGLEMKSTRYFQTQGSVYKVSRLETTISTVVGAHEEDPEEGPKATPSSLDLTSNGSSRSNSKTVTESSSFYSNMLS

[2] = biological target: T1, Delta-type opioid receptor (Homo sapiens, UniProt P41143); experiment: Agonist activity at human delta opioid receptor transfected in HN9.10 cells by [35S]GTPgammaS binding assay; assay type: functional, cell-based
T1 sequence (P41143 whole entry): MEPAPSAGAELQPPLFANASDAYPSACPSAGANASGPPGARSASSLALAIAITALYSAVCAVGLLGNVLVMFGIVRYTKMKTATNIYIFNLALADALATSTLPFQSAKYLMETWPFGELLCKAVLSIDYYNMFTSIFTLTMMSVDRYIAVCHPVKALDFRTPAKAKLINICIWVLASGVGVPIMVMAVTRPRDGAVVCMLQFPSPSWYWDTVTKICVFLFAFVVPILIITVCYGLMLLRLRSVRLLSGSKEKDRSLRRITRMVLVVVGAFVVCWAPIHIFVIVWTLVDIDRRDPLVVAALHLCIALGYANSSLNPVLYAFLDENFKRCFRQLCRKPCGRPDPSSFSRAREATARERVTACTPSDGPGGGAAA
In short: (§1)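 Membranes from transfected HN9.10 cells constitutively expressing human DOR or rat MOR. EC50 comes from non-linear regression of at least two independent experiments in duplicate. Emax = [Total bound − Basal]/[Basal − Non-specific] × 100.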

[3] = biological target: Substance-P receptor (Rattus norvegicus, UniProt P14600); experiment: Displacement of [3H]-substance P from rat NK1 receptor transfected in CHO cells; assay type: cell-based
Chain of Substance-P receptor (P14600 whole entry): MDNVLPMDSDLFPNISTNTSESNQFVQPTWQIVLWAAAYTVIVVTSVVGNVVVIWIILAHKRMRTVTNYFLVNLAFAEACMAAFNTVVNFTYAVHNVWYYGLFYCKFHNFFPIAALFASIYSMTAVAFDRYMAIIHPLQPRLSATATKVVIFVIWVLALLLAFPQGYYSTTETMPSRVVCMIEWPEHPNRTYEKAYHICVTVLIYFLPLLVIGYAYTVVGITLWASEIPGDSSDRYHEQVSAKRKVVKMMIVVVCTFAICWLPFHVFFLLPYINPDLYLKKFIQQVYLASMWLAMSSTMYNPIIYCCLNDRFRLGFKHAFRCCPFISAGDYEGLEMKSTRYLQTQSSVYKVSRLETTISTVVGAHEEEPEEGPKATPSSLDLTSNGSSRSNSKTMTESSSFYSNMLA

[4] = biological target: T1, Delta-type opioid receptor; experiment: Displacement of [3H]-DPDPE from human delta opioid receptor transfected in HN9.10 cells; assay type: cell-based
[5] = Ratio of Ki for rat NK1 receptor to Ki for human NK1 receptor
[6] = biological target: Mu-type opioid receptor (Rattus norvegicus) (UniProt P33535); experiment: (§2) Agonist activity at rat mu opioid receptor transfected in HN9.10 cells by [35S]GTPgammaS binding assay; assay type: functional, cell-based; in short: as §1
Chain of Mu-type opioid receptor (Rattus norvegicus) (P33535 whole entry): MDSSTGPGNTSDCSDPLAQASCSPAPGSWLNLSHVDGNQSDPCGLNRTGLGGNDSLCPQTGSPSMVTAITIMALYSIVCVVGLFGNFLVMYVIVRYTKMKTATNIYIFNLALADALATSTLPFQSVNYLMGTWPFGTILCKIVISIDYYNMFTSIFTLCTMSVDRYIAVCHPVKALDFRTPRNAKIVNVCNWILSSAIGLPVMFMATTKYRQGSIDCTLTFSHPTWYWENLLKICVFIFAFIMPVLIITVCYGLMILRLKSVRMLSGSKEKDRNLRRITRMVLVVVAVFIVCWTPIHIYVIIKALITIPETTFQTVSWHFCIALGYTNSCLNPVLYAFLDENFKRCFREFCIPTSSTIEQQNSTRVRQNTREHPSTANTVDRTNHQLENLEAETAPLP

[7] = Selectivity ratio of Ki for rat mu opioid receptor to Ki for human delta opioid receptor
[8] = biological target: Mu-type opioid receptor (Cavia porcellus, UniProt P97266); experiment: Agonist activity at mu opioid receptor in guinea pig ileum assessed as inhibition of electrically-stimulated muscle contraction; assay type: tissue-based
Chain of Mu-type opioid receptor (Cavia porcellus, UniProt P97266) (P97266 whole entry): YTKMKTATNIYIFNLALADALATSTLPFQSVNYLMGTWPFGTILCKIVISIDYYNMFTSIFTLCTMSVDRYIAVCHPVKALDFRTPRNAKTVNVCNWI
In short: (§3)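 Electrically stimulated isolated tissue (mouse vas deferens or guinea pig ileum).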

[9] = biological target: Delta-type opioid receptor (Mus musculus) (UniProt P32300); experiment: Agonist activity at delta opioid receptor in mouse vas deferens assessed as inhibition of electrically-stimulated muscle contraction at 1 uM relative to control
Chain of Delta-type opioid receptor (Mus musculus) (P32300 whole entry): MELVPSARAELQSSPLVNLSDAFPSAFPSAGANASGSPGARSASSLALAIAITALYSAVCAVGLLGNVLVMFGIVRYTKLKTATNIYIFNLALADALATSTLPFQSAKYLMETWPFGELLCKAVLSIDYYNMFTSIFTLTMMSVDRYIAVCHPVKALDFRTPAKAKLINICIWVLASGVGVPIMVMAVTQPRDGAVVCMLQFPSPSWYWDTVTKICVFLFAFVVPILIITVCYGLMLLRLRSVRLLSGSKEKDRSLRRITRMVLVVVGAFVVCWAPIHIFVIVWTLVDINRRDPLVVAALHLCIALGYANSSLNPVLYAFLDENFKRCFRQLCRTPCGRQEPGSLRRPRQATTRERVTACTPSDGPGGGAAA

[10] = biological target: Mu-type opioid receptor (Cavia porcellus) (UniProt P97266); experiment: Agonist activity at mu opioid receptor in guinea pig ileum assessed as inhibition of electrically-stimulated muscle contraction at 1 uM relative to control; assay type: tissue-based
Chain of Mu-type opioid receptor (Cavia porcellus) (P97266 whole entry): as the sequence (P97266 whole entry) above

[11] = biological target: Mu-type opioid receptor (Rattus norvegicus, UniProt P33535); experiment: as §2; assay type: functional, cell-based; in short: as §1
Chain of Mu-type opioid receptor (Rattus norvegicus, UniProt P33535) (P33535 whole entry): as the sequence (P33535 whole entry) above

[12] = biological target: Delta-type opioid receptor (Mus musculus, UniProt P32300); experiment: Agonist activity at delta opioid receptor in mouse vas deferens assessed as inhibition of electrically-stimulated muscle contraction; in short: as §3
Chain of Delta-type opioid receptor (Mus musculus, UniProt P32300) (P32300 whole entry): as the sequence (P32300 whole entry) above

Compound | Ke [1] | Ki [3] | Emax [2] | Emax [6] | further results
C[C@@H](NC(=O)[C@@H](N)Cc1ccc(O)cc1)C(=O)NCC(=O)N[C@@H](Cc1ccc(Cl)cc1)C(=O)NCC(=O)N[C@@H](Cc1c[nH]c2ccccc12)C(=O)OCc1cc(C(F)(F)F)cc(C(F)(F)F)c1 (H-Y[dA]G[Phe(4-Cl)]GW-{OBzl(3,5-(CF3)2)}) | 30 nM |  |  |  | 
C[C@@H](NC(=O)[C@@H](N)Cc1ccc(O)cc1)C(=O)NCC(=O)N[C@@H](Cc1ccc(F)cc1)C(=O)NCC(=O)N[C@@H](Cc1c[nH]c2ccccc12)C(=O)OCc1cc(C(F)(F)F)cc(C(F)(F)F)c1 (H-Y[dA]G[Phe(4-F)]GW-{OBzl(3,5-(CF3)2)}) | 10 nM |  |  |  | 
Cc1cc(O)cc(C)c1C[C@H](N)C(=O)N[C@H](C)C(=O)N[C@@H](Cc1c[nH]c2ccccc12)C(=O)OCc1cc(C(F)(F)F)cc(C(F)(F)F)c1 | 110 nM |  |  |  | EC50 [2]: 12 nM
CCCC[C@H](NC(=O)[C@H](Cc1ccccc1)NC(=O)CNC(=O)[C@@H](C)NC(=O)[C@@H](N)Cc1ccc(O)cc1)C(=O)N[C@@H](Cc1c[nH]c2ccccc12)C(=O)OCc1cc(C(F)(F)F)cc(C(F)(F)F)c1 (H-Y[dA]GF[Nle]W-{OBzl(3,5-(CF3)2)}) | 13 nM |  |  |  | 
C[C@@H](NC(=O)[C@@H](N)Cc1ccc(O)cc1)C(=O)NCC(=O)N[C@@H](Cc1c[nH]c2ccccc12)C(=O)OCc1cc(C(F)(F)F)cc(C(F)(F)F)c1 (H-Y[dA]GW-{OBzl(3,5-(CF3)2)}) | 5 nM | 15 nM | 33% | 34% | Ki [4]: 310 nM; Ratio Ki [5]: 500; Ratio Ki [7]: 0.16; IC50 [8]: 840 nM
C[C@@H](NC(=O)[C@@H](N)Cc1ccc(O)cc1)C(=O)N[C@@H](Cc1c[nH]c2ccccc12)C(=O)OCc1cc(C(F)(F)F)cc(C(F)(F)F)c1 | 49 nM | 2.9 nM | 36% | 26% | Ratio Ki [5]: 730; inhibition [9]: 5.5%; inhibition [10]: 3.3%; EC50 [11]: 170 nM; Ratio Ki [7]: 1.8
C[C@@H](NC(=O)[C@@H](N)Cc1ccc(O)cc1)C(=O)NCC(=O)N[C@@H](Cc1ccc(F)cc1)C(=O)OCc1cc(C(F)(F)F)cc(C(F)(F)F)c1 | 52 nM | 230 nM | 78% | 58% | Ki [4]: 56 nM; EC50 [2]: 6.7 nM; IC50 [12]: 180 nM; IC50 [8]: 210 nM
C[C@@H](NC(=O)[C@@H](N)Cc1ccc(O)cc1)C(=O)NCC(=O)N[C@@H](Cc1ccccc1)C(=O)N[C@@H](Cc1c[nH]c2ccccc12)C(=O)OCc1cc(C(F)(F)F)cc(C(F)(F)F)c1 (H-Y[dA]GFW-{OBzl(3,5-(CF3)2)}) | 38 nM |  |  | 14% | 
Cc1cc(O)cc(C)c1C[C@H](N)C(=O)N[C@H](C)C(=O)N[C@@H](Cc1c[nH]c2ccccc12)C(=O)NCc1cc(C(F)(F)F)cc(C(F)(F)F)c1 | 22 nM |  | 50% |  | 
C[C@@H](NC(=O)[C@@H](N)Cc1ccc(O)cc1)C(=O)NCC(=O)N[C@@H](Cc1ccccc1)C(=O)NCCC(=O)N[C@@H](Cc1c[nH]c2ccccc12)C(=O)OCc1cc(C(F)(F)F)cc(C(F)(F)F)c1 (H-Y[dA]GF[βAla]W-{OBzl(3,5-(CF3)2)}) | 250 nM |  |  |  | IC50 [12]: 13 nM
